pIC50: −log10 of the molar value. Activity calls are given as the source filed them. No cut-off for these calls is given here.
Legend:
Beta-secretase 1 [1] = biological target: T1, Beta-secretase 1 (Homo sapiens, UniProt P56817); experiment: Inhibition of BACE1 in HEK293 cells transfected with human betaAPP695 mutant assessed as inhibition of amyloid beta (1 to 40) production after 24 hrs by ELISA; assay type: cell-based
Outline: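 HEK293 cells stably carrying APP695 with Swedish double mutation, grown in DMEM plus 10% heat-inactivated FBS. Compounds added at seeding at several concentrations, 24 h at 37 °C, 5% CO2. Secreted Aβ1-40 in conditioned medium quantified by colorimetric sandwich ELISA.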

Beta-secretase 1 [2] = biological target: T1, Beta-secretase 1; experiment: Inhibition of human recombinant C-terminal histidine-tagged BACE1 expressed in baculovirus-infected insect cells by FRET assay
Mus musculus [3] = experiment: Decrease in amyloid beta (1 to 40) production in transgenic mouse transfected with human APP695 Swedish double mutant at 8 nmol, intracerebroventricularly after 4 hrs by ELISA relative to control; assay type: functional; design: scale not given: the % may be the effect or the level left
Outline: (§1)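 The vehicle control was distilled H2O. After 4 h, hemispheres were isolated on ice and Aβ1-40 was measured by colorimetric human Aβ1-40 ELISA against vehicle-treated mice. Data are means ± SD; independent t-test.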

PC-12 = experiment: Cell protective activity against H2O2-induced cell injury in rat PC12 cells assessed as cell viability at 1 to 10 uM pretreated for 2 hrs measured after 24 hrs by MTT assay; assay type: functional, cell-based
Outline: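 PC12 cells seeded at 1 × 10^5 cells per mL in DMEM with 10% heat-inactivated bovine calf serum, used 24 h later. Compounds dissolved in 2% DMSO then diluted in PBS; 2 h pretreatment, H2O2 for 30 min, then fresh phenol red-free DMEM. Viability by MTT reduction 24 h later, absorbance 570 and 630 nm. Means ± SD, one-way ANOVA with Duncan's test.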

Mus musculus [4] = experiment: Decrease in amyloid beta (1 to 40) production in transgenic mouse transfected with human APP695 Swedish double mutant at 10 nmol, intracerebroventricularly after 4 hrs by ELISA relative to control; assay type: functional; design: scale not given: the % may be the effect or the level left; outline: as §1

T1 sequence (P56817 whole entry): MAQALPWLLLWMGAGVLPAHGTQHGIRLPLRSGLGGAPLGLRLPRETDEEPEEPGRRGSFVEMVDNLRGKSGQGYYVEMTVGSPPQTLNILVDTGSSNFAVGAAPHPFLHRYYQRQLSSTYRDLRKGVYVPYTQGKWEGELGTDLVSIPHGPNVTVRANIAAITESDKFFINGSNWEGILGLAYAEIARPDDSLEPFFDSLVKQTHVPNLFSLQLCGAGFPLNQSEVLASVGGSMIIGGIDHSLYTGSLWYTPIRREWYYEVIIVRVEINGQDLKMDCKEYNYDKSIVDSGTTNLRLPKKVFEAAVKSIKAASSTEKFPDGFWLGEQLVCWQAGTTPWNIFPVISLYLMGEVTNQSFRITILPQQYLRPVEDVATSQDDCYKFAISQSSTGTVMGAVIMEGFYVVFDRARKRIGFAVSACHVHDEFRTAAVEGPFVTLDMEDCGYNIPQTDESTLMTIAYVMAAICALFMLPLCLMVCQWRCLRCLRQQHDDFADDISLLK

SMILES | pIC50 (Beta-secretase 1 [1]) | pIC50 (Beta-secretase 1 [2]) | also measured
C[C@@H](NC(=O)c1cccc(C(=O)N[C@@H](Cc2ccccc2)[C@H](O)CNCCC2CCN(Cc3ccccc3)CC2)c1)c1ccc(F)cc1 | > 6.00 |  | 
CCCN(CCC)C(=O)c1cc(C(=O)N[C@@H](Cc2ccccc2)C(O)C(=O)NC2CCN(Cc3ccccc3)CC2)cc([N+](=O)[O-])c1 (mixture of isomers) | > 6.00 |  | 
CCCN(CCC)C(=O)c1cc(C(=O)N[C@@H](Cc2ccccc2)C(O)C(=O)NCC2CCN(Cc3ccccc3)CC2)cc([N+](=O)[O-])c1 (mixture of isomers) | > 6.00 |  | 
C[C@@H](NC(=O)c1cccc(C(=O)N[C@@H](Cc2ccccc2)[C@H](O)CNCCC2CCN(Cc3ccccc3)CC2)c1)c1ccccc1 | > 6.00 |  | 
C[C@@H](NC(=O)c1cc(C(=O)N[C@@H](Cc2ccccc2)[C@H](O)CNCC2CCN(Cc3ccccc3)CC2)cc(N(C)S(C)(=O)=O)c1)c1ccc(F)cc1 | > 6.00 | 5.49 | 
C[C@@H](NC(=O)c1cc(C(=O)N[C@@H](Cc2ccccc2)[C@H](O)CNCCC2CCN(Cc3ccccc3)CC2)cc(N(C)S(C)(=O)=O)c1)c1ccccc1 | 7.01 | 6.25 | Activity (Mus musculus [3]): 29%; Activity (PC-12): Active
C[C@@H](NC(=O)c1cc(C(=O)N[C@@H](Cc2ccccc2)[C@H](O)CNCCC2CCN(Cc3ccccc3)CC2)cc([N+](=O)[O-])c1)c1ccccc1 | > 6.00 | 5.15 | 
C[C@@H](NC(=O)c1cc(C(=O)N[C@@H](Cc2ccccc2)C(O)C(=O)NC2CCN(Cc3ccccc3)CC2)cc(N(C)S(C)(=O)=O)c1)c1ccccc1 (mixture of isomers) | > 6.00 |  | 
C[C@@H](NC(=O)c1cc(C(=O)N[C@@H](Cc2ccccc2)C(O)C(=O)NCC2CCN(Cc3ccccc3)CC2)cc(N(C)S(C)(=O)=O)c1)c1ccccc1 (mixture of isomers) | > 6.00 |  | 
CC(C)C[C@H](NC(=O)c1cc(C(=O)N[C@H](C)c2ccc(F)cc2)cc(N(C)S(C)(=O)=O)c1)[C@@H](O)C[C@@H](C)C(=O)NCC1CCN(Cc2ccccc2)CC1 | > 6.00 | 6.21 | 
C[C@@H](NC(=O)c1cc(C(=O)N[C@@H](Cc2ccccc2)C(O)C(=O)NC2CCN(Cc3ccccc3)CC2)cc(N(C)S(C)(=O)=O)c1)c1ccc(F)cc1 (mixture of isomers) | > 6.00 |  | 
C[C@@H](NC(=O)c1cc(C(=O)N[C@@H](Cc2ccccc2)[C@H](O)CNC2CCN(Cc3ccccc3)CC2)cc(N(C)S(C)(=O)=O)c1)c1ccc(F)cc1 | > 6.00 | 6.11 | 
C[C@@H](NC(=O)c1cc(C(=O)N[C@H](CO)Cc2ccccc2)cc(N(C)S(C)(=O)=O)c1)c1ccc(F)cc1 | > 6.00 | 6.34 | 
CC(C)C[C@H](NC(=O)c1cc(C(=O)N[C@H](C)c2ccccc2)cc(N(C)S(C)(=O)=O)c1)[C@@H](O)C[C@@H](C)C(=O)NN1CCN(Cc2ccccc2)CC1 | > 6.00 |  | 
CC(C)C[C@H](NC(=O)c1cc(C(=O)N[C@H](C)c2ccc(F)cc2)cc(N(C)S(C)(=O)=O)c1)[C@@H](O)C[C@@H](C)C(=O)NC1CCN(Cc2ccccc2)CC1 | > 6.00 | 5.82 | 
C[C@@H](NC(=O)c1cc(C(=O)N[C@@H](Cc2ccccc2)[C@H](O)CNC2CCN(Cc3ccccc3)CC2)cc(N(C)S(C)(=O)=O)c1)c1ccccc1 | 7.26 | 6.29 | Activity (Mus musculus [4]): 23%; Activity (PC-12): Active
CCCN(CCC)C(=O)c1cc(C(=O)N[C@@H](Cc2ccccc2)C(O)C(=O)NCCC2CCN(Cc3ccccc3)CC2)cc([N+](=O)[O-])c1 (mixture of isomers) | > 6.00 |  | 
CC(C)C[C@H](NC(=O)c1cc(C(=O)N[C@H](C)c2ccc(F)cc2)cc(N(C)S(C)(=O)=O)c1)[C@@H](O)C[C@@H](C)C(=O)NN1CCN(Cc2ccccc2)CC1 | > 6.00 |  | 
CCCN(CCC)C(=O)c1cccc(C(=O)N[C@@H](Cc2ccccc2)[C@H](O)CNCCC2CCN(Cc3ccccc3)CC2)c1 | > 6.00 |  | 
C[C@@H](NC(=O)c1cc(C(=O)N[C@@H](Cc2ccccc2)C(O)C(=O)NCCC2CCN(Cc3ccccc3)CC2)cc(N(C)S(C)(=O)=O)c1)c1ccccc1 (mixture of isomers) | > 6.00 |  | 
C[C@@H](NC(=O)c1cc(C(=O)N[C@@H](Cc2ccccc2)C(O)C(=O)NCC2CCN(Cc3ccccc3)CC2)cc(N(C)S(C)(=O)=O)c1)c1ccc(F)cc1 (mixture of isomers) | > 6.00 |  | 
CCCN(CCC)C(=O)c1cc(C(=O)N[C@@H](Cc2ccccc2)[C@H](O)CNCCC2CCN(Cc3ccccc3)CC2)cc(N(C)S(C)(=O)=O)c1 | > 6.00 | 5.62 | 
CC(C)C[C@H](NC(=O)c1cc(C(=O)N[C@H](C)c2ccc(F)cc2)cc(N(C)S(C)(=O)=O)c1)[C@@H](O)C[C@@H](C)C(=O)NCCC1CCN(Cc2ccccc2)CC1 | > 6.00 | 5.87 | 
CC(C)C[C@H](NC(=O)c1cc(C(=O)N[C@H](C)c2ccccc2)cc(N(C)S(C)(=O)=O)c1)[C@@H](O)C[C@@H](C)C(=O)NC1CCN(Cc2ccccc2)CC1 | > 6.00 | 5.81 | 
C[C@@H](NC(=O)c1cc(C(=O)N[C@@H](Cc2ccccc2)C(O)C(=O)NCCC2CCN(Cc3ccccc3)CC2)cc(N(C)S(C)(=O)=O)c1)c1ccc(F)cc1 (mixture of isomers) | > 6.00 |  | 
CCCN(CCC)C(=O)c1cc(C(=O)N[C@@H](Cc2ccccc2)[C@H](O)CNCCC2CCN(Cc3ccccc3)CC2)cc([N+](=O)[O-])c1 | > 6.00 |  | 
C[C@@H](NC(=O)c1cc(C(=O)N[C@@H](Cc2ccccc2)[C@H](O)CNCC2CCN(Cc3ccccc3)CC2)cc(N(C)S(C)(=O)=O)c1)c1ccccc1 | > 6.00 | 5.40 | 
C[C@@H](NC(=O)c1cc(C(=O)N[C@@H](Cc2ccccc2)[C@H](O)CNCCC2CCN(Cc3ccccc3)CC2)cc(N(C)S(C)(=O)=O)c1)c1ccc(F)cc1 | > 6.00 | 6.65 | 
C[C@@H](NC(=O)c1cc(C(=O)N[C@@H](Cc2ccccc2)[C@H](O)CNCCC2CCN(Cc3ccccc3)CC2)cc([N+](=O)[O-])c1)c1ccc(F)cc1 | > 6.00 | 5.57 | 

— ChEMBL document CHEMBL1152701, “Design, synthesis and biological evaluation of novel dual inhibitors of acetylcholinesterase and beta-secretase” (Bioorg Med Chem, 2009)
